Measured values: ChEMBL document CHEMBL1131136, “4-(beta-Arylvinyl)-3-(beta-arylvinylketo)-1-ethyl-4-piperidinols and related compounds: a novel class of cytotoxic and anticancer agents” (J Med Chem, 1998)

Key:
Homo sapiens [1] = organism: Homo sapiens; assay: Cytotoxicity evaluated against human tumor.; type: functional
How it was run: (§1)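 NCI panel of about 55 human tumor cell lines covering leukemia, melanoma, non-small-cell lung, colon, CNS, ovarian, renal, prostate and breast cancers, with some compounds tested on small-cell lung instead of prostate and breast.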

P388 = assay: Cytotoxicity evaluated against P388 cells.; type: functional, cell-based; conditions: Mus musculus
L1210 = assay: Cytotoxicity evaluated against L1210 cells.; type: functional, cell-based; conditions: Mus musculus
Mus musculus [2] = assay: Percentage increase in the median time in days for the CAKI-1 treated tumor to reach a certain size compared to controls at the dose of 16.8 mg/kg; type: functional
How it was run: (§2)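 Human tumor xenografts passaged in athymic mice, tested by the NCI Developmental Therapeutics Program. %ILS is the percentage increase in median days for treated tumors to reach a set size versus untreated controls.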

Mus musculus [3] = assay: Percentage increase in the median time in days for the COLO 205 treated tumor to reach a certain size compared to controls at the dose of 16.8 mg/kg; type: functional; how it was run: as §2
Mus musculus [4] = assay: Percentage increase in the median time in days for the KM12 treated tumor to reach a certain size compared to controls at the dose of 25 mg/kg; type: functional; how it was run: as §2
Mus musculus [5] = assay: Optimal value of the percentage reduction of the median treated CAKI-1 tumor weight compared to the median control tumor weight at the dose of 16.8 mg/kg; type: functional
How it was run: (§3)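 The NCI Developmental Therapeutics Program passaged human tumor xenografts in athymic mice. % T/C is the optimal ratio of median treated to median control tumor weight. Tumor-growth delay (% ILS) was the increase in median days for treated tumors to reach a set size compared with controls.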

Mus musculus [6] = assay: Optimal value of the percentage reduction of the median treated COLO 205 tumor weight compared to the median control tumor weight at the dose of 16.8 mg/kg; type: functional; how it was run: as §3
Mus musculus [7] = assay: Optimal value of the percentage reduction of the median treated KM12 tumor weight compared to the median control tumor weight at the dose of 16.8 mg/kg; type: functional; how it was run: as §3
Homo sapiens [8] = organism: Homo sapiens; assay: Cytotoxicity evaluated against human tumor; type: functional; how it was run: as §1
Mus musculus [9] = assay: Percentage increase in the median time in days for the COLO 205 treated tumor to reach a certain size compared to controls at the dose of 200 mg/kg; type: functional; how it was run: as §2
Mus musculus [10] = assay: Percentage increase in the median time in days for the NCI-H522 treated tumor to reach a certain size compared to controls at the dose of 80 mg/kg; type: functional; how it was run: as §2
Mus musculus [11] = assay: Percentage increase in the median time in days for the SW-620 treated tumor to reach a certain size compared to controls at the dose of 80 mg/kg; type: functional; how it was run: as §2
Mus musculus [12] = assay: Optimal value of the percentage reduction of the median treated COLO 205 tumor weight compared to the median control tumor weight at the dose of 200 mg/kg; type: functional; how it was run: as §3
Mus musculus [13] = assay: Optimal value of the percentage reduction of the median treated NCI-H522 tumor weight compared to the median control tumor weight at the dose of 80 mg/kg; type: functional; how it was run: as §3
Mus musculus [14] = assay: Optimal value of the percentage reduction of the median treated SW-620 tumor weight compared to the median control tumor weight at the dose of 80 mg/kg; type: functional; how it was run: as §3

Compound: CC[N+]1(C)CC[C@@](O)(c2ccc(OC)cc2)[C@H](C(=O)c2ccc(OC)cc2)C1 (stereo partly drawn)
- IC50 (Homo sapiens [1]): 10.2 µM
- IC50 (P388): 0.98 µM

Compound: CC[N+]1(C)CC[C@@](O)(/C=C/c2ccc(C)cc2)[C@H](C(=O)/C=C/c2ccc(C)cc2)C1 (stereo partly drawn)
- IC50 (L1210): 13.8 µM
- IC50 (P388): 0.62 µM

Compound: CC[N+]1(C)CC[C@@](O)(c2ccc(C)cc2)[C@H](C(=O)c2ccc(C)cc2)C1 (stereo partly drawn)
- IC50 (Homo sapiens [1]): 50.1 µM
- IC50 (P388): 2.1 µM

Compound: CC[N+]1(C)CC[C@@](O)(c2ccc(Cl)c(Cl)c2)[C@H](C(=O)c2ccc(Cl)c(Cl)c2)C1 (stereo partly drawn)
- IC50 (Homo sapiens [1]): 9.54 µM
- IC50 (L1210): 33.6 µM
- IC50 (P388): 2.3 µM

Compound: CC[N+]1(C)CC[C@@](O)(c2ccc(Cl)cc2)[C@H](C(=O)c2ccc(Cl)cc2)C1 (stereo partly drawn)
- IC50 (Homo sapiens [1]): 12.9 µM
- IC50 (P388): 1.5 µM

Compound: CC[N+]1(C)CC[C@@](O)(c2ccccc2)[C@H](C(=O)c2ccccc2)C1 (stereo partly drawn)
- IC50 (P388): 1.3 µM

Compound: CC[N+]1(C)CC[C@@](O)(/C=C/c2ccccc2)[C@H](C(=O)/C=C/c2ccccc2)C1.[Br-] (stereo partly drawn)
- IC50 (Homo sapiens [1]): 8.31 µM
- ILS at 16.8 mg/kg (Mus musculus [2]): 6%
- ILS at 16.8 mg/kg (Mus musculus [3]): 14%
- ILS at 25 mg/kg (Mus musculus [4]): 5%
- T/C (Mus musculus [5]): 43%
- T/C (Mus musculus [6]): 20%
- T/C (Mus musculus [7]): 45%
- IC50 (P388): 2.27 µM

Compound: CC[N+]1(C)CC[C@@](O)(/C=C/c2ccc(Cl)c(Cl)c2)[C@H](C(=O)/C=C/c2ccc(Cl)c(Cl)c2)C1 (stereo partly drawn)
- IC50 (Homo sapiens [1]): 2.19 µM
- IC50 (L1210): 21.4 µM
- IC50 (P388): 0.64 µM

Compound: CCN1CC[C@@](O)(/C=C/c2ccc(Cl)c(Cl)c2)[C@H](C(=O)/C=C/c2ccc(Cl)c(Cl)c2)C1
- IC50 (Homo sapiens [1]): 0.38 µM
- IC50 (P388): 0.4 µM

Compound: CCN(CC)CC(C)(C)C(=O)/C=C/c1ccc(Cl)cc1
- IC50 (L1210): 6.39 µM
- IC50 (P388): 2.2 µM

Compound: O=C(CCN1CCN(CCC(=O)c2ccccc2)CC1)c1ccccc1
- IC50 (L1210): 9.71 µM
- IC50 (P388): 2.84 µM

Compound: CCN1CC[C@@](O)(/C=C/c2ccccc2)[C@H](C(=O)/C=C/c2ccccc2)C1
- IC50 (Homo sapiens [1]): 2.75 µM
- IC50 (L1210): 5.3 µM
- IC50 (P388): 1.4 µM

Compound: CCN1CC[C@@](O)(/C=C/c2ccccc2C)[C@H](C(=O)/C=C/c2ccccc2C)C1
- IC50 (Homo sapiens [1]): 2.46 µM
- IC50 (L1210): 12.6 µM
- IC50 (P388): 1.89 µM

Compound: CCN(CC)CCC(=O)c1ccc(C)cc1
- IC50 (Homo sapiens [1]): 26.3 µM
- IC50 (L1210): 21.5 µM
- IC50 (P388): 2.2 µM

Compound: CCN1CC[C@@](O)(c2ccc(Cl)c(Cl)c2)[C@H](C(=O)c2ccc(Cl)c(Cl)c2)C1
- IC50 (Homo sapiens [1]): 16.6 µM
- IC50 (P388): 3.11 µM

Compound: CCN(CC)CCC(=O)/C=C/c1ccc(C)cc1
- IC50 (L1210): 52.9 µM
- IC50 (P388): 1.1 µM

Compound: CCN1CC[C@@](O)(c2ccc(Cl)cc2)[C@H](C(=O)c2ccc(Cl)cc2)C1
- IC50 (Homo sapiens [1]): 83.2 µM
- IC50 (L1210): 15.7 µM
- IC50 (P388): 5.14 µM

Compound: CCN(CC)CCC(=O)/C=C/c1ccc(Cl)c(Cl)c1
- IC50 (Homo sapiens [1]): 3.8 µM
- IC50 (L1210): 61.2 µM
- IC50 (P388): 0.39 µM

Compound: CCN1CC[C@@](O)(/C=C/c2ccc(OC)cc2)[C@H](C(=O)/C=C/c2ccc(OC)cc2)C1
- IC50 (L1210): 25.6 µM
- IC50 (P388): 5 µM
- IC50 (Homo sapiens [8]): 8.31 µM

Compound: CCN1CC[C@@](O)(/C=C/c2ccc(C)cc2)[C@H](C(=O)/C=C/c2ccc(C)cc2)C1.Cl
- IC50 (Homo sapiens [1]): 5.01 µM
- IC50 (L1210): 6.08 µM
- ILS at 200 mg/kg (Mus musculus [9]): 28%
- ILS at 80 mg/kg (Mus musculus [10]): -2%
- ILS at 80 mg/kg (Mus musculus [11]): 9%
- T/C (Mus musculus [12]): 57%
- T/C (Mus musculus [13]): 23%
- T/C (Mus musculus [14]): 32%
- IC50 (P388): 2.1 µM

Compound: CCN(CC)CCC(=O)c1ccc(Cl)cc1
- IC50 (L1210): 36.9 µM
- IC50 (P388): 3.2 µM

Compound: CCN(CC)CCC(=O)/C=C/c1ccccc1
- IC50 (Homo sapiens [1]): 9.77 µM
- IC50 (L1210): 25.7 µM
- IC50 (P388): 1.7 µM

Compound: CCN(CC)CCC(=O)c1ccc(Cl)c(Cl)c1
- IC50 (Homo sapiens [1]): 32.4 µM
- IC50 (L1210): 36.4 µM
- IC50 (P388): 0.31 µM

Compound: CCN(CC)CCC(=O)/C=C/c1ccc(Cl)cc1
- IC50 (L1210): 41 µM
- IC50 (P388): 0.3 µM

Compound: CCN1CC[C@@](O)(c2ccc(OC)cc2)[C@H](C(=O)c2ccc(OC)cc2)C1
- IC50 (Homo sapiens [1]): 19.5 µM
- IC50 (L1210): 13.5 µM
- IC50 (P388): 4.17 µM

Compound: CCN1CC[C@@](O)(c2ccc(C)cc2)[C@H](C(=O)c2ccc(C)cc2)C1
- IC50 (Homo sapiens [1]): 25.1 µM
- IC50 (L1210): 38.2 µM
- IC50 (P388): 8.6 µM

Compound: CCN(CC)CCC(=O)c1ccccc1
- IC50 (Homo sapiens [1]): 25.1 µM
- IC50 (L1210): 20.3 µM
- IC50 (P388): 2.6 µM

Compound: CCN1CC[C@@](O)(c2ccc(O)cc2)[C@H](C(=O)c2ccc(O)cc2)C1
- IC50 (Homo sapiens [1]): 20.9 µM
- IC50 (L1210): 9.75 µM
- IC50 (P388): 1.4 µM

Compound: CCN(CC)CCC(=O)c1ccc(OC)cc1
- IC50 (L1210): 43.8 µM
- IC50 (P388): 1.6 µM

Compound: CCN1CC[C@@](O)(/C=C/c2ccc(C)cc2C)[C@H](C(=O)/C=C/c2ccc(C)cc2C)C1
- IC50 (L1210): 20.9 µM
- IC50 (P388): 2.59 µM

Compound: CCN(CC)CCC(=O)/C=C/c1ccc(OC)cc1
- IC50 (L1210): 44.3 µM
- IC50 (P388): 0.67 µM

Compound: O=C(/C=C/c1ccccc1)CCN1CCN(CCC(=O)/C=C/c2ccccc2)CC1
- IC50 (Homo sapiens [1]): 12 µM
- IC50 (L1210): 5.78 µM
- IC50 (P388): 0.62 µM

Compound: CCN1CC[C@@](O)(c2ccccc2)[C@H](C(=O)c2ccccc2)C1
- IC50 (Homo sapiens [1]): 30.2 µM
- IC50 (L1210): 20.1 µM
- IC50 (P388): 1.07 µM

Compound: CCN1CC[C@@](O)(/C=C/c2ccc(Cl)cc2)[C@H](C(=O)/C=C/c2ccc(Cl)cc2)C1
- IC50 (Homo sapiens [1]): 25.7 µM
- IC50 (L1210): 6.96 µM
- IC50 (P388): 1.1 µM

Compound: N[C@@H](Cc1ccc(N(CCCl)CCCl)cc1)C(=O)O
- IC50 (Homo sapiens [1]): 26.3 µM
